According to ChEMBL document CHEMBL1140829, “1-Aminoindanes as novel motif with potential atypical antipsychotic properties” (Bioorg Med Chem Lett, 2008):

Tests used:
[1] = target: Voltage-gated inwardly rectifying potassium channel KCNH2 (Homo sapiens, UniProt Q12809); experiment: Displacement of [3H]dofetilide from human ERG channel expressed in HEK293 cells; format: cell-based
[2] = target: T1, 5-hydroxytryptamine receptor 1A (Homo sapiens, UniProt P08908); experiment: (§1) Displacement of [3H]8OHDPAT from human 5HT1A receptor
T1 sequence (P08908 whole entry): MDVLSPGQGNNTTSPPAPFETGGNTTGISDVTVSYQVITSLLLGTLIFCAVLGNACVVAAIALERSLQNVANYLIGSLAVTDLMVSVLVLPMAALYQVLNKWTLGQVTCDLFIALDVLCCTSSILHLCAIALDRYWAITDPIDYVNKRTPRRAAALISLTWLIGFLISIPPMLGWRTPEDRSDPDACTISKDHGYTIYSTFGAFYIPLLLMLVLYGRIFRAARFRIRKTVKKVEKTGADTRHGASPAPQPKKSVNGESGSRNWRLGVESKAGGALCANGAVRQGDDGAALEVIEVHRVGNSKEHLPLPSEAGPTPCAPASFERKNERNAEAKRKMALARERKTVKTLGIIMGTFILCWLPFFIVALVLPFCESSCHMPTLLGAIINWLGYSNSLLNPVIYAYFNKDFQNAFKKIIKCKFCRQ
Outline: (§2)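 Radioligand competition binding on cloned human receptor membranes: [3H]8-OH-DPAT for 5-HT1A; CHO-cell D2L membranes with [3H]spiperone. Membranes plus radioligand with or without varying compound concentrations. Bound and free separated by vacuum filtration; bound counted by liquid scintillation. Concentration–percent inhibition of specific binding fit by nonlinear regression to IC50.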

[3] = target: T2, Alpha-1A adrenergic receptor (Rattus norvegicus, UniProt P43140); experiment: Displacement of [3H]prazosin from rat adrenergic alpha1A receptor expressed in fibroblast cells; format: cell-based
T2 sequence (P43140 whole entry): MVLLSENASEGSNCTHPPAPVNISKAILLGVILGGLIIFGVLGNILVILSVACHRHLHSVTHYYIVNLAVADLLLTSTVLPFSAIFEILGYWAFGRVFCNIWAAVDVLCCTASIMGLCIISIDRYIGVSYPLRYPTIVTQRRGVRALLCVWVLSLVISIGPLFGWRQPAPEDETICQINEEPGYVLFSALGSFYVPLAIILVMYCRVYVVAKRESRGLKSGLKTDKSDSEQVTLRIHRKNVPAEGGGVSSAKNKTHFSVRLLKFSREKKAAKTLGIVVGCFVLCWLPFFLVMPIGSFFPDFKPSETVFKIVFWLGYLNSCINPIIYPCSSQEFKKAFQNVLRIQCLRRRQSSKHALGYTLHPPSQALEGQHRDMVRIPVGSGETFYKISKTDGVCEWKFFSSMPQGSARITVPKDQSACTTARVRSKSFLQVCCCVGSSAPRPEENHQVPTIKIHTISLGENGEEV
Outline: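 Cloned rat alpha1a receptor in fibroblast cell membranes; [3H]prazosin as radioligand, incubated with or without a range of compound concentrations. Filtration under vacuum removed free label; bound measured by liquid scintillation counting. Percent inhibition of specific binding vs concentration fit by nonlinear regression for IC50.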

[4] = target: 5-hydroxytryptamine receptor 2A (Homo sapiens, UniProt P28223); experiment: Displacement of [3H]ketanserin from human 5HT2A receptor expressed in Swiss 3T3 cells; format: cell-based
Outline: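 Membranes from Swiss 3T3 cells expressing human 5-HT2A, labeled with [3H]ketanserin, incubated with or without varying compound concentrations. Vacuum filtration separated unbound label; bound label read by liquid scintillation. IC50 from nonlinear-regression fit of concentration vs percent inhibition of specific binding. Ki reported as geometric mean of at least three experiments.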

D(2) dopamine receptor [5] = target: T3, D(2) dopamine receptor (Homo sapiens, UniProt P14416); experiment: Displacement of [3H]spiperone from human D2L receptor expressed in CHO cells at 100 nM; format: cell-based
D(2) dopamine receptor [6] = target: T3, D(2) dopamine receptor; experiment: Displacement of [3H]spiperone from human D2L receptor expressed in CHO cells; format: cell-based; outline: as §2
[7] = target: T4, 5-hydroxytryptamine receptor 1A (Homo sapiens) (UniProt P08908); experiment: as §1; outline: as §2
T4 sequence (whole entry): T1 sequence (P08908 whole entry)

T3 sequence (P14416 whole entry): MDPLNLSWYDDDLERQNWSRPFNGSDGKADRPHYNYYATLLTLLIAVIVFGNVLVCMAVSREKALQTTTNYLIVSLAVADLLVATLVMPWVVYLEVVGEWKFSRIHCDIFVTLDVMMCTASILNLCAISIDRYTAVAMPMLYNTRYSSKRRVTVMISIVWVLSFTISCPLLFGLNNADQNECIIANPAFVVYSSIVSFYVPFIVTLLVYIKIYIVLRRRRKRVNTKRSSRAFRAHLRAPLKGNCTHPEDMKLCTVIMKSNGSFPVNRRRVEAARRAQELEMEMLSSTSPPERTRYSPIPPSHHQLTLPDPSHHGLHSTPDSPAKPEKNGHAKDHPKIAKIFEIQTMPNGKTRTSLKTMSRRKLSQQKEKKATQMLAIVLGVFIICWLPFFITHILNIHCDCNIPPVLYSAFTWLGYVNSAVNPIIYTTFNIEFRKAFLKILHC
Sequence of 5-hydroxytryptamine receptor 2A (P28223 whole entry): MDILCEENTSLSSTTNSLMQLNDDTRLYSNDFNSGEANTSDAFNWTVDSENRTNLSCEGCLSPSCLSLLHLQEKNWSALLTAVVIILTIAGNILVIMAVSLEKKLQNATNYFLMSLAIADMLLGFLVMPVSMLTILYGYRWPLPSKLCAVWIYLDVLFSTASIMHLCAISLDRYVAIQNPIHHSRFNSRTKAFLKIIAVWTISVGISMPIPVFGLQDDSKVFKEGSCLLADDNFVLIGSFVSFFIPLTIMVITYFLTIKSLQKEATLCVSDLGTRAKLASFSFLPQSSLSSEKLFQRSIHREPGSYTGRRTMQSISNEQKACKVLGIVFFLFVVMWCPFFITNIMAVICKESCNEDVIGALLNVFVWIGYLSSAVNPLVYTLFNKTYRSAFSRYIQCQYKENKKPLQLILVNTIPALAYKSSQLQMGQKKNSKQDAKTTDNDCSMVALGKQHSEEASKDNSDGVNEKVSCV
Sequence of Voltage-gated inwardly rectifying potassium channel KCNH2 (Q12809 whole entry): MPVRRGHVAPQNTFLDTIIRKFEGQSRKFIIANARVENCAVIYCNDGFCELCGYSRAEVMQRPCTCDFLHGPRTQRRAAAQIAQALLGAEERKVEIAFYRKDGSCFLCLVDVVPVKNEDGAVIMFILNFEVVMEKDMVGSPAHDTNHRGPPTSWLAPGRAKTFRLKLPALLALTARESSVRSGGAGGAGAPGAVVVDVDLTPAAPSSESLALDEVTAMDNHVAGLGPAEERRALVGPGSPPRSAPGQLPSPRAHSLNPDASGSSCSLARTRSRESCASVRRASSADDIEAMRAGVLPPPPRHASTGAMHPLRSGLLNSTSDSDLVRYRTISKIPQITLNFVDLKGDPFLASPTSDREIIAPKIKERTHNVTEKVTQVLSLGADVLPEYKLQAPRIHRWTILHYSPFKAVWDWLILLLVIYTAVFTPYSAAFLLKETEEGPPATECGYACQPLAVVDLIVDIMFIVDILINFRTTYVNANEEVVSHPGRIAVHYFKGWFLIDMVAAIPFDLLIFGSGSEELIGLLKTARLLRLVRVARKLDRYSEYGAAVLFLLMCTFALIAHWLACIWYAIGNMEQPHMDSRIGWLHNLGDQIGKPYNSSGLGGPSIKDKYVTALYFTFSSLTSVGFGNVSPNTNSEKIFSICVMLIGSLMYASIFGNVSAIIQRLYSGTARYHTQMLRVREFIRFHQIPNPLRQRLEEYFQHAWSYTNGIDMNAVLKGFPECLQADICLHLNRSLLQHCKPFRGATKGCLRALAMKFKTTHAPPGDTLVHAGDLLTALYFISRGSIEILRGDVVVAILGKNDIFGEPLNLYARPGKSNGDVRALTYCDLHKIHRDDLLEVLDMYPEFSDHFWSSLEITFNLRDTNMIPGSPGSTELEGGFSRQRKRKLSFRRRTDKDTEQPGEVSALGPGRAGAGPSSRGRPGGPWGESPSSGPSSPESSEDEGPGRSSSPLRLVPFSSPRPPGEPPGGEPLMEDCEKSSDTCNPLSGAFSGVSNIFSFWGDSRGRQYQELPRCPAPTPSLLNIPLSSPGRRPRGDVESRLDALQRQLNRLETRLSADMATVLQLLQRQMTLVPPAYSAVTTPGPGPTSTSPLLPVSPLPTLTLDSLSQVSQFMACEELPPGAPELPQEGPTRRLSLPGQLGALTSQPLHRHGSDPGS

Row | SMILES | Ki [2] [nM] | Ki [3] [nM] | Ki [4] [nM] | Activity (D(2) dopamine receptor [5]) [%] | Ki (D(2) dopamine receptor [6]) [nM] | Intrinsic activity [7] [%] | Activity ([1]; human, hek293) | Ki [1] [nM]
1 | O=C1Cc2cc(CCN3CCN(c4nsc5ccccc45)CC3)c(Cl)cc2N1 [ZIPRASIDONE] | 4 | 0.5 | – | – | – | – | Not Active | –
2 | CC(C)C(=O)NC1CCc2cc(CCN3CCN(c4nsc5ccccc45)CC3)ccc21 (centres undefined) | 1 | 0.49 | 0.65 | 17 | – | – | – | 219
3 | O=C(NC1CCc2ccc(CCN3CCN(c4nsc5ccccc45)CC3)cc21)C1CC1 (centres undefined) | 12 | 2.22 | 0.3 | – | 21 | 60 | – | 35
4 | O=C(NC1CCc2ccc(CCN3CCN(c4nsc5ccccc45)CC3)cc21)C(F)(F)F (centres undefined) | 4.9 | 1.92 | – | – | 10 | – | – | 101
5 | O=C(NC1CCc2cc(CCN3CCN(c4nsc5ccccc45)CC3)ccc21)C(F)(F)F (centres undefined) | 1 | 0.3 | 0.15 | – | 8 | 60 | – | –
6 | O=C(NC1CCc2cc(CCN3CCN(c4nsc5ccccc45)CC3)ccc21)C1CC1 (centres undefined) | 2 | 0.73 | 0.45 | 27 | – | – | – | 137
7 | CCCC(=O)NC1CCc2cc(CCN3CCN(c4nsc5ccccc45)CC3)ccc21 (centres undefined) | 2 | 0.9 | 0.5 | 21 | – | 60 | – | 269
8 | CC(=O)NC1CCc2cc(CCN3CCN(c4nsc5ccccc45)CC3)ccc21 (centres undefined) | 1.1 | 3.18 | 0.33 | – | 15 | 60 | – | 2200
9 | NC1CCc2ccc(CCN3CCN(c4nsc5ccccc45)CC3)cc21 (centres undefined) | 2 | 2.72 | 0.09 | – | 21 | 60 | – | 616
10 | CCC(=O)NC1CCc2cc(CCN3CCN(c4nsc5ccccc45)CC3)ccc21 (centres undefined) | 2 | 0.45 | 0.25 | 21 | – | 60 | – | 184

Further lines, with some results ahead:

Row | Ki [2] [nM] | Ki [3] [nM] | Ki [4] [nM] | Activity (D(2) dopamine receptor [5]) [%] | Ki (D(2) dopamine receptor [6]) [nM] | Intrinsic activity [7] [%] | SMILES | Activity ([1]; human, hek293) | Ki [1] [nM]
11 | 6.5 | 1.88 | 0.08 | – | – | – | O=C(NC1CCc2ccc(CCN3CCN(c4nsc5ccccc45)CC3)cc21)c1ccno1 (centres undefined) | – | 150
12 | 4.5 | 3.31 | 0.95 | – | 6 | – | O=C(NC1CCc2ccc(CCN3CCN(c4nsc5ccccc45)CC3)cc21)c1cccnc1 (centres undefined) | – | 358
13 | 56 | 5.64 | 0.1 | – | 5 | 60 | O=C(NC1CCc2ccc(CCN3CCN(c4nsc5ccccc45)CC3)cc21)c1ccc(Cl)cc1 (centres undefined) | – | 166
14 | 5.5 | 3.96 | 0.45 | – | 27 | 60 | CCCC(=O)NC1CCc2ccc(CCN3CCN(c4nsc5ccccc45)CC3)cc21 (centres undefined) | – | –
15 | 7.8 | 15.6 | 1.65 | – | 10 | 60 | O=C(NC1CCc2cc(CCN3CCN(c4nsc5ccccc45)CC3)ccc21)c1ccc(F)cc1 (centres undefined) | – | 135
16 | 7.9 | 1.38 | 0.55 | – | 5 | – | O=C(NC1CCc2ccc(CCN3CCN(c4nsc5ccccc45)CC3)cc21)c1ccco1 (centres undefined) | – | 35
17 | 7.5 | 1.34 | 0.01 | – | 22 | 60 | CC(=O)NC1CCc2ccc(CCN3CCN(c4nsc5ccccc45)CC3)cc21 (centres undefined) | – | 885
18 | 12 | 3.61 | 0.75 | – | 67 | – | CC(C)C(=O)NC1CCc2ccc(CCN3CCN(c4nsc5ccccc45)CC3)cc21 (centres undefined) | – | 278
19 | 20.9 | 5.27 | 0.04 | – | 26 | 60 | O=C(Cc1ccccc1)NC1CCc2ccc(CCN3CCN(c4nsc5ccccc45)CC3)cc21 (centres undefined) | – | –
20 | 37.2 | 10.3 | 0.95 | – | 33 | 60 | O=C(CCc1ccccc1)NC1CCc2ccc(CCN3CCN(c4nsc5ccccc45)CC3)cc21 (centres undefined) | – | –
21 | 41.8 | 10.9 | 4.75 | – | 22 | – | O=C(NC1CCc2ccc(CCN3CCN(c4nsc5ccccc45)CC3)cc21)c1ccccc1 (centres undefined) | – | –
22 | 28.1 | 13.5 | 3 | – | 15 | – | Cc1ccc(C(=O)NC2CCc3ccc(CCN4CCN(c5nsc6ccccc56)CC4)cc32)cc1 (centres undefined) | – | 194
23 | 5 | 3.03 | 0.01 | – | 34 | – | CCC(=O)NC1CCc2ccc(CCN3CCN(c4nsc5ccccc45)CC3)cc21 (centres undefined) | – | 164
24 | 66.7 | 10.3 | 2.45 | – | 6 | – | O=C(NC1CCc2ccc(CCN3CCN(c4nsc5ccccc45)CC3)cc21)c1ccc(F)cc1 (centres undefined) | – | 78
25 | 7.7 | 17.4 | 0.68 | – | 5 | 60 | O=C(NC1CCc2cc(CCN3CCN(c4nsc5ccccc45)CC3)ccc21)c1cccnc1 (centres undefined) | – | 202
